Here are results for 98 compounds from ChEMBL document CHEMBL4513216, “Probing the Open Global Health Chemical Diversity Library for Multistage-Active Starting Points for Next-Generation Antimalarials” (ACS Infect Dis, 2020).

Molecules are shown by their SMILES.

A short description of the data set: Toxicity liver stage against HepG2, at 10uM. Type of data set: cell-based. More on the design: test concentration 10 uM, cell line HepG2-A16-CD81EGFP. As to conditions: human, HepG2-A16-CD81EGFP cells; read-out: INHIBITION
Summed up:
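Uninfected HepG2-A16-CD81EGFP cells, 3 × 10^3 per well, 1536-well, plated on prespotted compound at 10 μM final, parasite-free screening media added to match infected plates; puromycin 10 μM positive, DMSO 0.5% negative; run in parallel with 48 h PbLuc assay at 37 °C, 5% CO2; viability by CellTiter-Glo luminescence, normalized to controls.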
Regarding `CCCn1ncc(C(=O)N2CCCC(OCc3ccccn3)C2)c1C` (stereo not drawn), the cytotoxicity at 10 µM was -0.2%.

Turning to `COc1cccc(Nc2nc(C3CCNCC3)c3ccccn23)c1`, the cytotoxicity at 10 µM was -2.67%.

For `Cn1cc(CNC(=O)NCCOc2ccc(F)c(F)c2)cn1`, the cytotoxicity at 10 µM is 2.13%.

With `Cc1cc(C(=O)Nc2ccc(CN3CCOCC3)cn2)n(C)n1`, the cytotoxicity at 10 µM is 3.86%.

With `C1CCN(c2nc(N3CCOCC3)nc3[nH]nnc23)CC1`, the cytotoxicity at 10 µM was 8.95%.

Regarding `COc1ccccc1C(C(=O)O)N1CCCN(C2CCCC2)CC1` (stereo not drawn), the cytotoxicity at 10 µM is -9.12%.

As to `CCn1ncc(C(=O)N2CCCN(CCCc3ccccc3)CC2)c1C`, the cytotoxicity at 10 µM is -2.62%.

For `O=C(c1cn2ccsc2n1)N1CCN(CC2CC2)[C@@H]2CS(=O)(=O)C[C@@H]21`, the cytotoxicity at 10 µM was -2.82%.

On to `Cc1cccc2c1nc1n2[C@@H](CNC(=O)Cc2ccccc2)COC1`, for which the cytotoxicity at 10 µM was -5.12%.

Take `Cc1cnc2n1CCN(C)C21CCN(C(=O)CC(C)C)CC1`: the cytotoxicity at 10 µM is -5.85%.

For the compound `CN(C)c1ccc(C(=O)NCC2(O)CCOCC2)cc1`, the cytotoxicity at 10 µM was -3.34%.

With `CCC(Nc1ccc(Oc2ccc(C#N)cc2OC)cc1)C(N)=O` (stereo not drawn), the cytotoxicity at 10 µM worked out at 65.7%.

`O=C1NC2(CCCN(C(=O)CCn3cccn3)C2)Oc2ccccc21` (stereo not drawn): the cytotoxicity at 10 µM is -6.19%.

For `CNC(=O)C1(c2cnccn2)CCCN1C(=O)c1ncccc1C` (stereo not drawn), the cytotoxicity at 10 µM amounted to 4.22%.

As for `CC(=O)N1[C@H](Cn2cncn2)C[C@@H]2CN(c3ncccn3)CC[C@@H]21`, the cytotoxicity at 10 µM was -2.96%.

For the compound `CN1CCOC(CNCc2coc(-c3cccs3)n2)C1` (stereo not drawn), the cytotoxicity at 10 µM was -3.71%.

As for `CC(C)N(C)[C@@H]1CCN(Cc2ccco2)[C@H]1Cc1ccccc1`, the cytotoxicity at 10 µM was -7.92%.

For the compound `CN(C)C(=O)COC[C@]12COC[C@H]1CN(CCc1ccccc1)C2`, the cytotoxicity at 10 µM is -1.69%.

Consider `CN1CCCC1c1ccnc(-c2ccccc2)n1` (stereo not drawn), for which the cytotoxicity at 10 µM was 2.77%.

For `COc1ccc(C(NCc2cccc(C#N)c2)C2CC2)cc1` (stereo not drawn), the cytotoxicity at 10 µM is 15.9%.

As for `O=C(Cn1nc(-c2ccc(F)cc2)oc1=O)NCCc1ccccc1`, the cytotoxicity at 10 µM was -13.5%.

With `CC1CC(NS(=O)(=O)c2ccc(C(F)(F)F)nc2)C1` (stereo not drawn), the cytotoxicity at 10 µM turned out to be 23.1%.

Regarding `Fc1ccccc1CN1CCCN(c2ccc3cc[nH]c3n2)CC1`, the cytotoxicity at 10 µM is -15.2%.

Take `O=C(CS(=O)(=O)Cc1cc(Cl)c2c(c1)OCCCO2)NCC1CC1`: the cytotoxicity at 10 µM came out at 1.07%.

Turning to `Cc1cc(NC(=O)CNC2CCc3ncnn3C2)no1` (stereo not drawn), the cytotoxicity at 10 µM was -6.73%.

As to `CCOc1ccc(CC(=O)Nc2cnccc2SCCCO)cc1`, the cytotoxicity at 10 µM came to 7.94%.

Turning to `COCCCC1CCN([C@@H]2c3ccccc3C3(CCNCC3)[C@H]2O)CC1`, the cytotoxicity at 10 µM is -4.67%.

Take `COc1c(C2CCCN2Cc2nc(-c3ccco3)no2)c(C)nn1C` (stereo not drawn): the cytotoxicity at 10 µM was -10.2%.

Take `Cc1ccc(NC2CCN(C(=O)c3cccc4cccnc34)CC2)nn1`: the cytotoxicity at 10 µM is -8.31%.

For `Cc1nc(CN2CCCN(c3nccs3)CC2)no1`, the cytotoxicity at 10 µM is -3.62%.

Turning to `COc1ccccc1NCC(=O)NCc1scnc1C`, the cytotoxicity at 10 µM is 5.48%.

On to `CN(C)C(=O)CCNC(=O)c1cnc(-c2ccccc2)nc1`, for which the cytotoxicity at 10 µM is 4.87%.

Regarding `COCc1nc(CNC2CCC3(CCNCC3)CC2)no1`, the cytotoxicity at 10 µM is -3.13%.

As to `Cc1nc(-c2cccc(N3CCC(NC4CCSC4)CC3)c2)cs1` (stereo not drawn), the cytotoxicity at 10 µM is 2.86%.

As to `CN(CC(=O)N1CCCC1c1noc(C2CC2)n1)Cc1ccccc1` (stereo not drawn), the cytotoxicity at 10 µM is -5.09%.

Take `CC(O)CN1CC(C)(C)CN(C(=O)CCc2ccccc2)CC1=O` (stereo not drawn): the cytotoxicity at 10 µM was -0.321%.

For the compound `CN1CC[C@@H]2OC[C@H](C(=O)N(C)Cc3ccccn3)C[C@@H]2C1`, the cytotoxicity at 10 µM was -98%.

`CCC(CC)(CNC(=O)OC(C)(C)C)NC(=O)C1CCOCC1`: the cytotoxicity at 10 µM came out at 1.85%.

On to `CN1CCC(N2CCOC3(CCCC3)C2)C1=O` (stereo not drawn), for which the cytotoxicity at 10 µM is -6.52%.

In the case of `CC(C)C(C(=O)NC1CCOCC1)n1cnc2cc(F)c(F)cc21` (stereo not drawn), the cytotoxicity at 10 µM is -2.75%.

Take `Cc1nccn1C1CCCN(C(=O)CCCNc2ncccn2)C1` (stereo not drawn): the cytotoxicity at 10 µM is -6.42%.

In the case of `O=C(NCC1CC1)c1cc2c(s1)CCN2c1ncccn1`, the cytotoxicity at 10 µM is -101%.

As to `CC1CN(C)c2ccccc2CN1C(=O)c1cnsn1` (stereo not drawn), the cytotoxicity at 10 µM turned out to be 0.736%.

As for `O=C(CSC1CCc2ccccc2NC1=O)NC1CC1` (stereo not drawn), the cytotoxicity at 10 µM was determined as 6.58%.

As for `Cc1ccc(C(C)NCc2cn(CCC(N)=O)c3ccccc23)cc1C` (stereo not drawn), the cytotoxicity at 10 µM is -1.69%.

As to `Cc1ccccc1N1CC(C)N(C(=O)CCn2cccn2)CC1=O` (stereo not drawn), the cytotoxicity at 10 µM is 10.1%.

`Cc1cc2c(=O)n3c(nc2s1)CCN(Cc1ccncc1)CC3`: the cytotoxicity at 10 µM came out at 10.9%.

With `CCOC(=O)c1coc(N2CCN(Cc3ccc(C)cc3)C(=O)C2)n1`, the cytotoxicity at 10 µM was -0.0261%.

In the case of `CN(Cc1cnn(C)c1)C(=O)NC1CCCC1`, the cytotoxicity at 10 µM worked out at 7.43%.

In the case of `COc1cc(CNc2nc(C3CC3)no2)cc(OC)c1OC`, the cytotoxicity at 10 µM was -0.291%.

In the case of `COc1cccc(CN2CCC(Cc3cnc(CN(C)C)cn3)CC2)c1`, the cytotoxicity at 10 µM was -2.82%.

`Fc1cccc(O[C@@H]2C[C@H]3CN(Cc4ccncc4)CCN3C2)c1`: the cytotoxicity at 10 µM was -143%.

As to `O=C(CCc1ccccn1)NC1CCCN(C2Cc3ccccc3C2)C1` (stereo not drawn), the cytotoxicity at 10 µM was determined as 1.96%.

For `O=C(c1cccnc1)N1CCOC2(COCCN(c3cncnc3)C2)C1` (stereo not drawn), the cytotoxicity at 10 µM was 4.53%.

Turning to `Cc1ncsc1C(=O)OCCN1CCCCCC1=O`, the cytotoxicity at 10 µM was -4.27%.

As to `COCC1CCN(c2ccnc3ccsc23)C1` (stereo not drawn), the cytotoxicity at 10 µM turned out to be 6.24%.

Regarding `COc1c(C2CCCN2C(=O)c2cncnc2C)c(C)nn1C` (stereo not drawn), the cytotoxicity at 10 µM is -6.19%.

With `CC(C)c1noc(CCCC(=O)Nc2cccc(F)c2)n1`, the cytotoxicity at 10 µM amounted to 7.01%.

`Nc1nc2c(c(N3CCC(CN4CCCC4=O)CC3)n1)CCNCC2`: the cytotoxicity at 10 µM is -3.95%.

As for `COc1cccc(CN(C)S(=O)(=O)N2CCOCC2)c1`, the cytotoxicity at 10 µM is -8.62%.

In the case of `Cc1cc(N2CCOC(C(F)(F)F)C2)nc(-c2ccccc2O)n1` (stereo not drawn), the cytotoxicity at 10 µM was -0.238%.

`NC(=O)CN1CCOCC(Cc2cccc(F)c2)C1` (stereo not drawn): the cytotoxicity at 10 µM was -12.2%.

For `Cc1nc(C)n(C2CCCN(C(=O)CCc3ccncc3)C2)n1` (stereo not drawn), the cytotoxicity at 10 µM is -5.23%.

Consider `CCCNC(=O)c1cnc(N(C)C)nc1COC`, for which the cytotoxicity at 10 µM came out at 3.17%.

Take `COc1cc(CNc2nc3c(c(=O)[nH]2)CCNC3)cc(OC)c1OC`: the cytotoxicity at 10 µM was determined as 4.72%.

With `c1ccc(N2CCC3(COCCN(c4ncccn4)C3)C2)nc1` (stereo not drawn), the cytotoxicity at 10 µM stood at 2.78%.

With `Cc1nc(CN2CC3(CCN(c4ncc(F)cn4)C3)CC2=O)cs1` (stereo not drawn), the cytotoxicity at 10 µM was 3.25%.

Consider `CCN(Cc1ccc(N(C)C)cc1)S(=O)(=O)c1cc(Br)ccc1OC`, for which the cytotoxicity at 10 µM was determined as 5.12%.

With `Cc1noc(C)c1CN1CCO[C@H]2CNC[C@H]21`, the cytotoxicity at 10 µM worked out at 5.4%.

Turning to `COc1cccc(CNc2nc(C)cc(C)n2)c1OC`, the cytotoxicity at 10 µM was -6.44%.

In the case of `Cc1cc(C)cc(C(=O)NCCCNc2ncccn2)c1`, the cytotoxicity at 10 µM came out at 32.4%.

As to `COCCn1ccc(=O)c(OCC(=O)Nc2ccc(OC)c(Cl)c2)c1C`, the cytotoxicity at 10 µM was determined as 5.36%.

Consider `CCN(CC)S(=O)(=O)N1CCCC1c1nnc2n1CCN(C)CC2` (stereo not drawn), for which the cytotoxicity at 10 µM is 0.45%.

With `COc1ccc(CNc2cnn(C)c(=O)c2Cl)cc1`, the cytotoxicity at 10 µM is -3.45%.

Consider `Cc1ccnn1CCC(=O)N1CCCC[C@]2(C)NC(=O)CCC[C@H]12`, for which the cytotoxicity at 10 µM is -0.822%.

For the compound `CCCN(CC1CC1)C(=O)Cn1ccccc1=O`, the cytotoxicity at 10 µM was 9.09%.

In the case of `Cc1cccc(C(=O)N2CCn3cc(CN4CCCCC4)nc3C2)n1`, the cytotoxicity at 10 µM was -79%.

For the compound `Cn1cccc1C(=O)N1CCC2(CCN(C(=O)c3cccnc3)C2)CC1`, the cytotoxicity at 10 µM is -102%.

On to `Cc1cccc(N2CCOCC3(C2)CN(c2ccccc2)C(=O)CO3)n1` (stereo not drawn), for which the cytotoxicity at 10 µM was -4.53%.

Take `CC(C)N(C)Cc1cncc2c1CCN(CC(=O)N(C)C)C2`: the cytotoxicity at 10 µM is -100%.

For the compound `Cc1csc(CNC(=O)NCC(O)c2cccc(Cl)c2)n1` (stereo not drawn), the cytotoxicity at 10 µM is -14.6%.

For `Cc1nc2c(c(=O)n1C)CN(C(=O)C1CCCN(CC(N)=O)C1)C2` (stereo not drawn), the cytotoxicity at 10 µM was -6%.

For the compound `CN(Cc1cn2c(n1)CN(c1ncc(F)cn1)CC2)Cc1ccco1`, the cytotoxicity at 10 µM was 3.96%.

For `Cc1ccc(N2CC[C@@H]3[C@@H]2CCN3C(=O)Cc2ccsc2)nn1`, the cytotoxicity at 10 µM is -93.9%.

Turning to `CCc1ccccc1NC(=O)C1CN(C(C)=O)C1`, the cytotoxicity at 10 µM was determined as 8.49%.

Regarding `COc1cc(I)c(Cl)cc1C(=O)N(C)CC(=O)NC(C)(C)C`, the cytotoxicity at 10 µM was found to be 15.4%.

With `CNC(=O)C1CCCCN1C(=O)c1csc(-c2ccc(C)cc2)n1` (stereo not drawn), the cytotoxicity at 10 µM is 11.6%.

`CS(=O)(=O)c1ccc(-c2cc(O)cc(CCC3CCCCN3)c2)cc1` (stereo not drawn): the cytotoxicity at 10 µM turned out to be 0.292%.

Take `O=C(NCCCO)Nc1cccc(C[S+]([O-])Cc2ccccc2)c1` (stereo not drawn): the cytotoxicity at 10 µM was -1.06%.

As for `COC(=O)C1CCN(C(=O)c2cc(Br)ccc2-n2cnnn2)CC1`, the cytotoxicity at 10 µM came to 4.67%.

Regarding `Nc1cccnc1N1CCC(O)CC1`, the cytotoxicity at 10 µM came to 2.3%.

Take `Cc1nc(C)c(CCN2CCC(Oc3ccccc3F)CC2)s1`: the cytotoxicity at 10 µM turned out to be 42.9%.

Regarding `COc1ccccc1C(C)N1CCN(S(C)(=O)=O)CC1` (stereo not drawn), the cytotoxicity at 10 µM was found to be 9.62%.

Regarding `OCCN1CC2(CCN(c3ccccc3)C2)C1`, the cytotoxicity at 10 µM stood at 0.234%.

As for `Cn1cc(C2CCCN2C(=O)Cc2coc(-c3ccccc3)n2)cn1` (stereo not drawn), the cytotoxicity at 10 µM came to 4.14%.

Turning to `CC(C)N1CCO[C@H]2CN(C(=O)Cc3cccs3)C[C@H]21`, the cytotoxicity at 10 µM is 7.07%.

As for `Cc1noc(C2CCC3(CCN(C(=O)c4cnn(C)c4)CC3)O2)n1` (stereo not drawn), the cytotoxicity at 10 µM is 8.77%.

Turning to `CC(Cn1cnc2cn(C)nc2c1=O)Oc1cccnc1` (stereo not drawn), the cytotoxicity at 10 µM is -11.7%.
